The results in this text go back to ChEMBL document CHEMBL2062386, “Discovery of LFF571: an investigational agent for Clostridium difficile infection” (J Med Chem, 2012).

≈ marks a conversion by molar mass, not a printed value. Where only a bound is given, the exact number is not on record here.

Holding throughout (type): functional
Experiment [1] can be described thus: Antibacterial activity against Clostridium difficile ATCC 43255 by broth microdilution method. Conditions: Clostridioides difficile. Put shortly:
(§1)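 Broth microdilution MICs were run per CLSI M07-A8 (2009). The strain panel included C. difficile ATCC 43255, E. faecalis ATCC 29212 and S. pyogenes ATCC BAA-595.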
On the technique in general: Broth dilution looks for growth in wells or tubes with falling amounts of substance.

A further experiment concerns Enterococcus faecium. The experiment can be described thus: Antibacterial activity against Enterococcus faecium 7130724 by broth microdilution method.
The subject of a further experiment is Streptococcus pyogenes. The experiment can be described thus: Antibacterial activity against Streptococcus pyogenes ATCC BAA-595 by broth microdilution method. In a few lines: as §1
Another experiment relates to Enterococcus faecalis. The experiment can be described thus: Antibacterial activity against Enterococcus faecalis ATCC 29212 by broth microdilution method. In a few lines: as §1
The test system of a further experiment is Escherichia coli. The experiment can be described thus: Inhibition of protein synthesis in Escherichia coli S30 extract at 2 uM after 75 mins by luciferase based luminescence assay relative to GE2270A.
In the next experiment the test system is Staphylococcus aureus. The experiment can be described thus: Antibacterial activity against Staphylococcus aureus A4.018 by broth microdilution method.

As to `CNC(=O)C[C@@H]1NC(=O)c2csc(n2)-c2ccc(-c3nc(NC(=O)N4C[C@H](CCC(=O)O)C[C@H](CCC(=O)O)C4)cs3)nc2-c2csc(n2)-c2csc(n2)[C@H]([C@@H](O)c2ccccc2)NC(=O)CNC(=O)c2nc(sc2COC)[C@H](C(C)C)NC(=O)c2nc1sc2C`, the MIC (as a rule, the smallest concentration in the dilution series that meets the test's criterion for growth inhibition) in experiment [1] stood at 0.25 µg/mL (≈ 0.185 µM); with Enterococcus faecium, 4 µg/mL (≈ 2.96 µM); with Streptococcus pyogenes, 4 µg/mL (≈ 2.96 µM); against Enterococcus faecalis, 2 µg/mL (≈ 1.48 µM); in the experiment with Staphylococcus aureus it was 4 µg/mL (≈ 2.96 µM). The inhibition (as a rule, how much of the control response was suppressed) at 2 µM in the experiment on Escherichia coli amounted to 30%.
With `CNC(=O)C[C@@H]1NC(=O)c2csc(n2)-c2ccc(-c3nc(N(CCCCC(=O)O)C(=O)OC4CC(C(=O)O)C4)cs3)nc2-c2csc(n2)-c2csc(n2)[C@H]([C@@H](O)c2ccccc2)NC(=O)CNC(=O)c2nc(sc2COC)[C@H](C(C)C)NC(=O)c2nc1sc2C` (some centres not stated), the minimal inhibitory concentration (MIC) in experiment [1] was 0.03 µg/mL (≈ 0.0224 µM); against Enterococcus faecium, 0.25 µg/mL (≈ 0.187 µM); against Streptococcus pyogenes, 2 µg/mL (≈ 1.49 µM); against Enterococcus faecalis, 0.25 µg/mL (≈ 0.187 µM); against Staphylococcus aureus, 0.5 µg/mL (≈ 0.374 µM). In addition, the inhibition at 2 µM in the experiment with Escherichia coli was 67%.
On to `CNC(=O)C[C@@H]1NC(=O)c2csc(n2)-c2ccc(-c3nc(N(CCCCC(=O)O)C(=O)OC(CCCCC(=O)O)CCC(=O)O)cs3)nc2-c2csc(n2)-c2csc(n2)[C@H]([C@@H](O)c2ccccc2)NC(=O)CNC(=O)c2nc(sc2COC)[C@H](C(C)C)NC(=O)c2nc1sc2C` (some centres not stated), for which the MIC was 2 µg/mL (≈ 1.4 µM) in experiment [1]; 32 µg/mL (≈ 22.4 µM) against Enterococcus faecium; > 32 µg/mL in the experiment with Streptococcus pyogenes; 16 µg/mL (≈ 11.2 µM) against Enterococcus faecalis; 32 µg/mL (≈ 22.4 µM) against Staphylococcus aureus. The molecule also gave an inhibition at 2 µM in the experiment with Escherichia coli of 50%.
`CNC(=O)C[C@@H]1NC(=O)c2csc(n2)-c2ccc(-c3nc(N(CCCCC(CCC(=O)O)C(=O)O)C(=O)O[C@H]4CC[C@H](C(=O)O)CC4)cs3)nc2-c2csc(n2)-c2csc(n2)[C@H]([C@@H](O)c2ccccc2)NC(=O)CNC(=O)c2nc(sc2COC)[C@H](C(C)C)NC(=O)c2nc1sc2C` (some centres not stated): the MIC in experiment [1] came out at 0.25 µg/mL (≈ 0.172 µM); in the experiment with Enterococcus faecium it was 8 µg/mL (≈ 5.51 µM); in the experiment with Streptococcus pyogenes it was 8 µg/mL (≈ 5.51 µM); against Enterococcus faecalis, 8 µg/mL (≈ 5.51 µM); in the experiment with Staphylococcus aureus it was 16 µg/mL (≈ 11 µM). The molecule also had an inhibition at 2 µM in the experiment with Escherichia coli of 50%.
As to `CNC(=O)C[C@@H]1NC(=O)c2csc(n2)-c2ccc(-c3nc(N(CCCCC(=O)O)C(=O)OCC4CC4C(=O)O)cs3)nc2-c2csc(n2)-c2csc(n2)[C@H]([C@@H](O)c2ccccc2)NC(=O)CNC(=O)c2nc(sc2COC)[C@H](C(C)C)NC(=O)c2nc1sc2C` (some centres not stated), the MIC in experiment [1] stood at 0.03 µg/mL (≈ 0.0224 µM); against Enterococcus faecium it was 0.5 µg/mL (≈ 0.374 µM); with Streptococcus pyogenes, 2 µg/mL (≈ 1.49 µM); in the experiment with Enterococcus faecalis, 0.125 µg/mL (≈ 0.0934 µM); in the experiment on Staphylococcus aureus it was 0.25 µg/mL (≈ 0.187 µM). Besides, in the experiment with Escherichia coli, the inhibition at 2 µM came out at 67%.
With `CNC(=O)C[C@@H]1NC(=O)c2csc(n2)-c2ccc(-c3nc(N(CC(CC(=O)O)OC)C(=O)O[C@H]4CC[C@H](C(=O)O)CC4)cs3)nc2-c2csc(n2)-c2csc(n2)[C@H]([C@@H](O)c2ccccc2)NC(=O)CNC(=O)c2nc(sc2COC)[C@H](C(C)C)NC(=O)c2nc1sc2C` (some centres not stated), the MIC is 0.06 µg/mL (≈ 0.0434 µM) in experiment [1]; 1 µg/mL (≈ 0.723 µM) against Enterococcus faecium; 4 µg/mL (≈ 2.89 µM) with Streptococcus pyogenes; 1 µg/mL (≈ 0.723 µM) against Enterococcus faecalis; 1 µg/mL (≈ 0.723 µM) in the experiment on Staphylococcus aureus. Moreover, the inhibition at 2 µM in the experiment with Escherichia coli is 67%.
Consider `CNC(=O)C[C@@H]1NC(=O)c2csc(n2)-c2ccc(-c3nc(N(CCCCC(=O)O)C(=O)[C@H]4CC[C@@H](C(=O)O)O4)cs3)nc2-c2csc(n2)-c2csc(n2)[C@H]([C@@H](O)c2ccccc2)NC(=O)CNC(=O)c2nc(sc2COC)[C@H](C(C)C)NC(=O)c2nc1sc2C`, for which the MIC is > 4 µg/mL in experiment [1]; > 32 µg/mL with Enterococcus faecium; > 32 µg/mL in the experiment with Streptococcus pyogenes; > 32 µg/mL against Enterococcus faecalis; > 32 µg/mL against Staphylococcus aureus. Besides, in the experiment with Escherichia coli, the inhibition at 2 µM turned out to be 30%.
For `CNC(=O)C[C@@H]1NC(=O)c2csc(n2)-c2ccc(-c3nc(N(CCCCC(=O)O)C(=O)O[C@]4(CCCCC(=O)O)CC[C@@H](C(=O)O)CC4)cs3)nc2-c2csc(n2)-c2csc(n2)[C@H]([C@@H](O)c2ccccc2)NC(=O)CNC(=O)c2nc(sc2COC)[C@H](C(C)C)NC(=O)c2nc1sc2C`, the MIC with Enterococcus faecium was found to be 8 µg/mL (≈ 5.45 µM); in the experiment on Streptococcus pyogenes it was 16 µg/mL (≈ 10.9 µM); in the experiment on Enterococcus faecalis, 4 µg/mL (≈ 2.73 µM); in the experiment on Staphylococcus aureus, 8 µg/mL (≈ 5.45 µM). Moreover, 2 µM produced 50% inhibition in the experiment with Escherichia coli.
Regarding `CNC(=O)C[C@@H]1NC(=O)c2csc(n2)-c2ccc(-c3nc(N(CCCCC(=O)O)C(=O)[C@H]4CC[C@H](C(=O)O)CC4)cs3)nc2-c2csc(n2)-c2csc(n2)[C@H]([C@@H](O)c2ccccc2)NC(=O)CNC(=O)c2nc(sc2COC)[C@H](C(C)C)NC(=O)c2nc1sc2C`, the MIC in experiment [1] was 2 µg/mL (≈ 1.48 µM); in the experiment with Enterococcus faecium, > 32 µg/mL; in the experiment with Streptococcus pyogenes it was > 32 µg/mL; against Enterococcus faecalis, 32 µg/mL (≈ 23.7 µM); in the experiment on Staphylococcus aureus, 16 µg/mL (≈ 11.8 µM). In the experiment with Escherichia coli, this molecule returned an inhibition at 2 µM of 30%.
With `CNC(=O)C[C@@H]1NC(=O)c2csc(n2)-c2ccc(-c3nc(NC(=O)CC[C@H](CC(=O)O)C(=O)O)cs3)nc2-c2csc(n2)-c2csc(n2)[C@H]([C@@H](O)c2ccccc2)NC(=O)CNC(=O)c2nc(sc2COC)[C@H](C(C)C)NC(=O)c2nc1sc2C`, the MIC in experiment [1] is 4 µg/mL (≈ 3.15 µM); with Enterococcus faecium, 8 µg/mL (≈ 6.31 µM); in the experiment with Streptococcus pyogenes, > 32 µg/mL; with Enterococcus faecalis, 4 µg/mL (≈ 3.15 µM); in the experiment with Staphylococcus aureus, 8 µg/mL (≈ 6.31 µM). In the experiment on Escherichia coli, this molecule came in with an inhibition at 2 µM of 30%.
`CNC(=O)C[C@@H]1NC(=O)c2csc(n2)-c2ccc(-c3nc(N(CCCC(CCCCCCC(=O)O)C(=O)O)C(=O)O[C@H]4CC[C@H](C(=O)O)CC4)cs3)nc2-c2csc(n2)-c2csc(n2)[C@H]([C@@H](O)c2ccccc2)NC(=O)CNC(=O)c2nc(sc2COC)[C@H](C(C)C)NC(=O)c2nc1sc2C` (some centres not stated): the MIC in experiment [1] came to 0.06 µg/mL (≈ 0.0401 µM); against Enterococcus faecium, 0.5 µg/mL (≈ 0.334 µM); with Streptococcus pyogenes, 1 µg/mL (≈ 0.669 µM); against Enterococcus faecalis, 0.25 µg/mL (≈ 0.167 µM); in the experiment with Staphylococcus aureus it was 1 µg/mL (≈ 0.669 µM). In the experiment with Escherichia coli, this molecule showed an inhibition at 2 µM of 50%.
Regarding `CNC(=O)C[C@@H]1NC(=O)c2csc(n2)-c2ccc(-c3nc(N(CCCCC(=O)O)C(=O)O[C@H]4CC[C@](CCCCC(=O)O)(C(=O)O)CC4)cs3)nc2-c2csc(n2)-c2csc(n2)[C@H]([C@@H](O)c2ccccc2)NC(=O)CNC(=O)c2nc(sc2COC)[C@H](C(C)C)NC(=O)c2nc1sc2C`, the MIC in experiment [1] turned out to be 0.03 µg/mL (≈ 0.0205 µM); against Enterococcus faecium, 1 µg/mL (≈ 0.682 µM); in the experiment on Streptococcus pyogenes, 4 µg/mL (≈ 2.73 µM); with Enterococcus faecalis, 0.5 µg/mL (≈ 0.341 µM); in the experiment with Staphylococcus aureus, 1 µg/mL (≈ 0.682 µM). This molecule showed an inhibition at 2 µM in the experiment with Escherichia coli of 50%.
For `CNC(=O)C[C@@H]1NC(=O)c2csc(n2)-c2ccc(-c3nc(N(CCCCC(=O)O)C(=O)C[C@H]4CC[C@H](C(=O)O)CC4)cs3)nc2-c2csc(n2)-c2csc(n2)[C@H]([C@@H](O)c2ccccc2)NC(=O)CNC(=O)c2nc(sc2COC)[C@H](C(C)C)NC(=O)c2nc1sc2C`, the MIC was 0.25 µg/mL (≈ 0.183 µM) in experiment [1]; > 32 µg/mL in the experiment with Enterococcus faecium; 32 µg/mL (≈ 23.4 µM) in the experiment on Streptococcus pyogenes; 8 µg/mL (≈ 5.86 µM) against Enterococcus faecalis; 4 µg/mL (≈ 2.93 µM) in the experiment on Staphylococcus aureus. Also, at 2 µM the inhibition in the experiment on Escherichia coli was 30%.
On to `CNC(=O)C[C@@H]1NC(=O)c2csc(n2)-c2ccc(-c3nc(N(C)C(=O)CCCC(=O)O)cs3)nc2-c2csc(n2)-c2csc(n2)[C@H]([C@@H](O)c2ccccc2)NC(=O)CNC(=O)c2nc(sc2COC)[C@H](C(C)C)NC(=O)c2nc1sc2C`, for which the minimal inhibitory concentration (MIC) was 4 µg/mL (≈ 3.27 µM) with Enterococcus faecium, > 64 µg/mL in the experiment with Streptococcus pyogenes, 2 µg/mL (≈ 1.63 µM) against Enterococcus faecalis and 2 µg/mL (≈ 1.63 µM) in the experiment on Staphylococcus aureus. In addition, in the experiment with Escherichia coli, the inhibition at 2 µM amounted to 30%.
